According to ChEMBL document CHEMBL4359875, “Development of novel theranostic agents for in vivo amyloid imaging and protective effects on human neuroblastoma cells” (Eur J Med Chem, 2019):
pKd: −log10 of the molar value. The source made the active and inactive calls. The calls are words filed in the database; no cut-off is given here.

Tests used:
[1] = biological target: T1, Amyloid-beta precursor protein (Homo sapiens, UniProt P05067); experiment: Binding affinity to amyloid beta 1 to 42 (unknown origin) in PBS buffer at pH 7.4 assessed as increase in blue shift in maximum absorption at 0.2 uM by fluorescence based assay
Outline: (§1)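 Fluorescence titration in PBS pH 7.4: probe 0.2 μM with stepwise addition of synthetic Aβ1-42 aggregates (0 to 10.0 μM). Emission maxima compared with probe alone in PBS.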

[2] = biological target: T1, Amyloid-beta precursor protein; experiment: Binding affinity to amyloid beta 1 to 42 (unknown origin) in PBS buffer at pH 7.4 assessed as binding constant by fluorescence based assay
Outline: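 Synthetic Aβ1-42 aggregates in PBS. Kd from a saturation binding assay read by fluorescence. Triplicate, mean ± SD.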

[3] = Photostability of compound; type: physicochemical
[4] = Stability in mouse plasma assessed as remaining compound at 50 uM incubated for 30 to 60 mins by HPLC analysis; type: ADME, cell-free; conditions: read-out: Stability
Outline: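 Compound in ethanol (50 μM) added to plasma (1:9 by volume), with PBS as the standard. Incubated at 37 °C for 30 or 60 min. Mixture treated twice with acetonitrile and centrifuged. Supernatant analysed by HPLC on C18 with CH3CN/H2O 85:15 at 1 mL/min, 30 °C.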

[5] = test system: SH-SY5Y; experiment: Dark toxicity against human SH-SY5Y cells assessed as reduction in cell viability at 50 uM incubated for 24 hrs by MTT assay; type: cell-based
Outline: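 SH-SY5Y seeded at 5000 cells/well and incubated overnight. Compound added at a range of concentrations for 24 h, run with or without light exposure. MTT (5 mg/mL) added for 4 h, then absorbance read at 570 nm.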

[6] = biological target: Amyloid-beta precursor protein (Mus musculus) (UniProt P12023); experiment: Binding affinity to amyloid beta 1 to 42 in double transgenic C57BL/6 APPswe/PSEN1 mouse assessed as plaque formation in cortex region at 1 uM incubated for 5 mins by fluorescence microscopy
Outline: (§2)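 Frozen brain sections from male APP/PS1 double transgenic mice and age-matched male C57BL/6 wild-type mice, both 10 months old. Sections were washed in PBS to remove OCT, then stained with 1 μM probe or ThT in 10% ethanol for 5 min at room temperature. They were washed twice with ethanol and PBS (0.1 M, pH 7.4) for 10 min. Cortex and hippocampus were imaged by fluorescence microscopy with GFP and Cy5 filter sets.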

[7] = biological target: Amyloid-beta precursor protein (Mus musculus) (UniProt P12023); experiment: Binding affinity to amyloid beta 1 to 42 in C57BL/6 mouse brain cortex assessed as plague formation at 1 uM incubated for 5 mins by fluorescence microscopy; outline: as §2
[8] = test system: Mus musculus; experiment: In vivo binding affinity to amyloid beta 1 to 42 in APP/PS1 double transgenic C57BL/6 mouse brain assessed as amyloid-beta plaque-compound complex formation at 4 mg/kg, iv measured for 5 to 60 mins by NIR imaging analysis; type: functional, organism-based
Outline: (§3)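 Male APP/PS1 double-transgenic and age-matched wild-type C57BL/6 mice, 12 months old, shaved. Compound 4 mg/kg in 50 μl of 20% DMSO/80% propylene glycol given via tail vein. Mice kept under 2.5% isoflurane in oxygen. Head NIR fluorescence imaged before and at time points from 5 to 60 min after dosing.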

[9] = test system: Mus musculus; experiment: In vivo binding affinity to amyloid beta 1 to 42 in C57BL/6 mouse brain assessed as amyloid-beta plaque-compound complex formation at 4 mg/kg, iv measured for 5 to 60 mins by NIR imaging analysis; type: functional, organism-based; outline: as §3
[10] = biological target: T1, Amyloid-beta precursor protein; experiment: Inhibition of amyloid beta 1 to 42 aggregation in human SH-SY5Y cells incubated for 48 hrs by fluorescence microscopy; type: cell-based
Outline: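 SH-SY5Y seeded at 2000 cells/well with Aβ1-42 monomer (0.25 μM) alone or plus compound (0.05 or 0.5 μM), 48 h at 37 °C, 5% CO2. Controls got compound after the 2 days. Read as average pixel intensity of four random fields by fluorescence microscopy. Three independent experiments.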

[11] = biological target: Amyloid-beta precursor protein (Mus musculus) (UniProt P12023); experiment: Binding affinity to amyloid beta 1 to 42 in double transgenic C57BL/6 APPswe/PSEN1 mouse assessed as plaque formation in hippocampus region at 1 uM incubated for 5 mins by fluorescence microscopy; outline: as §2
[12] = biological target: Amyloid-beta precursor protein (Mus musculus) (UniProt P12023); experiment: Binding affinity to amyloid beta 1 to 42 in C57BL/6 mouse brain hippocampus assessed as plague formation at 1 uM incubated for 5 mins by fluorescence microscopy; outline: as §2
[13] = Metal chelating activity assessed as compound-Cu2+ complex formation at 20 uM by UV-visible spectroscopy
Outline: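 UV/Vis titration: compound 20 μM in water with CuSO4 added from 0 to 1000 μM. Spectrum recorded after each addition. Triplicate.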

[14] = biological target: T1, Amyloid-beta precursor protein; experiment: Inhibition of amyloid beta 1 to 42 (unknown origin)-induced cytotoxicity in human SH-SY5Y cells at 1 to 5 uM incubated for 24 hrs by MTT assay; type: cell-based
Outline: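 SH-SY5Y at 5000 cells/well, incubated overnight. Treated for 24 h with 5 μM Aβ1-42 monomer plus compound (1 or 5 μM). MTT (5 mg/mL) added for 4 h, absorbance read at 570 nm.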

[15] = biological target: T1, Amyloid-beta precursor protein; experiment: Inhibition of amyloid beta 1 to 42 (unknown origin)-induced ROS production in human SH-SY5Y cells at 1 and 5 uM incubated for 24 hrs by DCFH-DA staining based fluorescence assay; type: cell-based
Outline: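 SH-SY5Y at 5000 cells/well, incubated overnight. Medium then replaced with Aβ1-42 (2 μM final) alone or with compound (1 and 5 μM) for 24 h at 37 °C, 5% CO2. DCFH-DA 10 μM added for 30 min at 37 °C, cells washed twice. Fluorescence read at ex/em 488/525 nm. Mean ± SD, Student's t test.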

[16] = biological target: T1, Amyloid-beta precursor protein; experiment: Binding affinity to amyloid beta 1 to 42 (unknown origin) in PBS buffer at pH 7.4 assessed as increase in red shift in maximum absorption at 0.2 uM by fluorescence based assay; outline: as §1

Chain of Amyloid-beta precursor protein (Mus musculus) (P12023 whole entry): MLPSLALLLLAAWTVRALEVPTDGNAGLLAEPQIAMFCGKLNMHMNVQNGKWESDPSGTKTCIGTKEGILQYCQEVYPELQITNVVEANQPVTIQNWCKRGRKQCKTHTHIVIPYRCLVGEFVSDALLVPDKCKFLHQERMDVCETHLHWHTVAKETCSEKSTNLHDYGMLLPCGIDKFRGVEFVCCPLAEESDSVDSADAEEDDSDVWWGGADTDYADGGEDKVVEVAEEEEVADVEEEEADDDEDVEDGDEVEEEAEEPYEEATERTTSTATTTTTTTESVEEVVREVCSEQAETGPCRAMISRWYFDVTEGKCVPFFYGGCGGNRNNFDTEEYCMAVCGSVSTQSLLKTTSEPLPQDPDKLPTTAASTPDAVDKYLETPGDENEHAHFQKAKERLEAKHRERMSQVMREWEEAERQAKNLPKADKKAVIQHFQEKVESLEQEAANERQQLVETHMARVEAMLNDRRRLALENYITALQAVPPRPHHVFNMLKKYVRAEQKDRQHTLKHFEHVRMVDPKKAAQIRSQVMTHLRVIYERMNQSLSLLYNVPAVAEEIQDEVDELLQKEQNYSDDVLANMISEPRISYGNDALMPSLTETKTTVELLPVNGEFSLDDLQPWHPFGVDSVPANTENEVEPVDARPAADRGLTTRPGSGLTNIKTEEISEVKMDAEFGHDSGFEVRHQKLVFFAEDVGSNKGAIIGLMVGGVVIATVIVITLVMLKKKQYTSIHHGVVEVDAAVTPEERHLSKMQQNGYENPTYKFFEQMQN
T1 sequence (P05067 whole entry): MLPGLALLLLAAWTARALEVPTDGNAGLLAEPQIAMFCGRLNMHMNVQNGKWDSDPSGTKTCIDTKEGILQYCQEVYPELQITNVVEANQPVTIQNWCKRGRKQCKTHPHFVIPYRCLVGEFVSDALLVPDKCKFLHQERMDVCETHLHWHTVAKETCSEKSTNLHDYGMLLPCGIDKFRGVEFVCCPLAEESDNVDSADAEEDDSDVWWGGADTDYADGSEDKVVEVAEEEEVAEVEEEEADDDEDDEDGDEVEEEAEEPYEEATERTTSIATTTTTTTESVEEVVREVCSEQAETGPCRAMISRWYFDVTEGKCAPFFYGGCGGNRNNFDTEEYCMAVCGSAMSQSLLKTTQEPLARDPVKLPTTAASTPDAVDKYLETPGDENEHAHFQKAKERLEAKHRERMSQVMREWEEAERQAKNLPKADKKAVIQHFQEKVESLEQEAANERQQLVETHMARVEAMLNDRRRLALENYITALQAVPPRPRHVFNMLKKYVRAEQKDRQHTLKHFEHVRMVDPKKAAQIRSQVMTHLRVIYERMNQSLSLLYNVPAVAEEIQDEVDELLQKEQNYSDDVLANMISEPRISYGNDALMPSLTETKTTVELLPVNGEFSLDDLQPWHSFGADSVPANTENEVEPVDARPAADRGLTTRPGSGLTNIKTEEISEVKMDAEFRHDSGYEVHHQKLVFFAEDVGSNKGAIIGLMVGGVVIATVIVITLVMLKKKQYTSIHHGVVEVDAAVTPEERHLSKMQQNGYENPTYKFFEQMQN

Compound	fold change (FC) [1]	pKd [2]	Stability [3]	remaining at 50 µM [4] [%]	Activity [5]	Activity [6]	Activity [7]	Activity [8]	Activity [9]	inhibition [10]	Activity [11]	Activity [12]	Activity [13]	Activity [14]	Activity [15]	fold change (FC) [16]
CN1c2ccccc2Sc2cc(/C=C3/SC(=S)N(CC(=O)OCC4COC(C)(C)O4)C3=O)ccc21 (stereo not drawn)	22	7.61	Stable	> 96	Non-Toxic	Active	inactive	Active	inactive	Dose-dependent effect	Active	inactive	–	–	–	–
CN1c2ccccc2Sc2cc(/C=C3/SC(=S)N(CC(=O)OCC(O)CO)C3=O)ccc21 (stereo not drawn)	9.5	7.46	Stable	> 96	Non-Toxic	–	–	–	–	–	–	–	Active	Active	Active	–
CN1c2ccccc2Sc2cc(/C=C3/SC(=S)N(CC(=O)N(CC(=O)O)CC(=O)O)C3=O)ccc21	–	7.12	Stable	> 96	Non-Toxic	–	–	–	–	–	–	–	Active	Active	Active	2.4
CCOC(=O)CN(CC(=O)OCC)C(=O)CN1C(=O)/C(=C\c2ccc3c(c2)Sc2ccccc2N3C)SC1=S	38.3	7.33	Stable	> 96	Non-Toxic	–	–	–	–	–	–	–	–	–	–	–
